Molecular target: Androgen receptor (Homo sapiens) (UniProt P10275)
Experiment: Percent displacement of [3H]DHT binding to human androgen receptor expressed in Escherichia coli strain HB-101 at 10 uM
Procedure, shortened: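 GST-hAR ligand-binding domain expressed in E. coli HB-101 (1 mM IPTG, 27 °C, 4.5 h); crude sonicate diluted to 0.3-0.5 mg/mL protein (20 mM Tris-HCl pH 8.0, 0.3 M KCl, 1 mM EDTA). Incubated 15 h at 4 °C in dark with 4 nM [3H]DHT and 1 μM triamcinolone acetonide (final). Nonspecific binding measured with 200-fold unlabeled DHT. Dextran/γ-globulin-charcoal separation, supernatant scintillation-counted.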

UniProt P10275, sequence (P10275 whole entry): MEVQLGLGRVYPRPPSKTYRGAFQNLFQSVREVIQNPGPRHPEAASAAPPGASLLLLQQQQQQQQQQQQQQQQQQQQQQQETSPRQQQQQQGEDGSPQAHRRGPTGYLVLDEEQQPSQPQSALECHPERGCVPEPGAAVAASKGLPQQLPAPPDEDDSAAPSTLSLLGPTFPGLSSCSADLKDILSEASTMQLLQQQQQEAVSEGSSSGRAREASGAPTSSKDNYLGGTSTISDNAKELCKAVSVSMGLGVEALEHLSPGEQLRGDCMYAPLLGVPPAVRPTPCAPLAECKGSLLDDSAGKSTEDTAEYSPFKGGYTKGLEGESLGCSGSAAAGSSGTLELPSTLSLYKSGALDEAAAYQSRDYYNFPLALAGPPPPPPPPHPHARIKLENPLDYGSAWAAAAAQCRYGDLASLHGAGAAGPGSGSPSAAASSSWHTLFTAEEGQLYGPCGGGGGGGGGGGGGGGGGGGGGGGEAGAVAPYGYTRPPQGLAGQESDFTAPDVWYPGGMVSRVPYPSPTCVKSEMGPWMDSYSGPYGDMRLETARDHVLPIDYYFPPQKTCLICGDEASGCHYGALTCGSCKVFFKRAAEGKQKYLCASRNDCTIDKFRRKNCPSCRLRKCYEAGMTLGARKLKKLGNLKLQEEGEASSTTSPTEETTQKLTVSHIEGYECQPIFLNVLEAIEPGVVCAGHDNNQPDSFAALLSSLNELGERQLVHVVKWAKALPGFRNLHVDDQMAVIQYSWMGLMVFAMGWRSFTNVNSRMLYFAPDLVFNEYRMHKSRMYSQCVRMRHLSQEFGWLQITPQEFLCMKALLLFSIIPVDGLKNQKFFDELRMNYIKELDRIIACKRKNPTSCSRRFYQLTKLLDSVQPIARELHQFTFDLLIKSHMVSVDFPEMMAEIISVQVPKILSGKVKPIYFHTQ

| Substance | Binding affinity [%] |
| --- | --- |
| 1-(2-Hydroxyethyl)-12-(3-nitrophenyl)-1,12-dicarbacloso-dodecaborane | 63 |
| 1-(3-Hydroxypropyl)-12-(3-nitrophenyl)-1,12-dicarbacloso-dodecaborane | 39 |
| 1-(3-Nitrophenyl)-1,12-dicarba-closo-dodecaborane | 36 |
| 1-(3-Nitrophenyl)-1,12-dicarba-closo-dodecaborane-1-carboxylic Acid | 35 |
| 1-(4-Hydroxybutyl)-12-(3-nitrophenyl)-1,12-dicarbacloso-dodecaborane | 20 |
| 1-(4-Nitrophenyl)-1,12-dicarba-closo-dodecaborane | 29 |
| 1-Hydroxy-12-(3-cyanophenyl)-1,12-dicarba-closo-dodecaborane | 66 |
| 1-Hydroxy-12-(3-nitrophenyl)-1,12-dicarba-closo-dodecaborane | 75 |
| 1-Hydroxy-12-(4-cyanophenyl)-1,12-dicarba-closo-dodecaborane | 50 |
| 1-Hydroxy-12-(4-nitrophenyl)-1,12-dicarba-closo-dodecaborane | 53 |
| 1-Hydroxymethyl-7-(3-nitrophenyl)-1,7-dicarba-closododecaborane | 54 |
| 1-Hydroxymethyl-7-(4-nitrophenyl)-1,7-dicarba-closododecaborane | 60 |
| 1-Hydroxymethyl-12-(3-cyanophenyl)-1,12-dicarbacloso-dodecaborane | 95 |
| 1-Hydroxymethyl-12-(3-nitrophenyl)-1,12-dicarba-closododecaborane | 97 |
| 1-Hydroxymethyl-12-(4-cyanophenyl)-1,12-dicarbacloso-dodecaborane | 54 |
| 1-Hydroxymethyl-12-(4-nitrophenyl)-1,12-dicarba-closodod caborane | 55 |
| 1-Methoxycarbonyl-12-(3-nitrophenyl)-1,12-dicarbacloso-dodecaborane | 18 |

From ChEMBL document CHEMBL1140318, “Potent androgen antagonists based on carborane as a hydrophobic core structure” (J Med Chem, 2005)
